Test results: PMC6976987 (Molecular Genetics and Metabolism Reports, 2020)
Marks after values point to notes of the source that are not given here.

Key:
[1] = Paroxetine drug interaction study: eliglustat pharmacokinetics in healthy adults; assay type: in vivo, human; settings: for AUC: AUC0-τ; for AUC / AUC(0-inf) / Cmax: mean (SD); for AUC(0-inf): AUC0-∞
In short: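 Open-label, fixed-sequence study in healthy CYP2D6 non-poor metabolizers. Oral test compound 84 mg, fasted: single dose Day 1, BID Days 2–8, then BID with a strong CYP2D6 inhibitor 30 mg QD Days 9–18. Plasma sampled to 36 h Day 1, 12 h Day 8, 72 h Day 18, plus pre-dose samples. LC-MS/MS, LLOQ 0.5 ng/mL. Non-compartmental PK, tmax as median (min, max); ratios from log-transformed mixed-effects model.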

[2] = test system: glucosylceramide synthase; settings: read-out: in vitro IC50; inhibitor of glucosylceramide synthase; cited from earlier work
Safety assessments [3] = assay type: in vivo, human
In short: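 Open-label study in healthy adults. Safety was monitored after a single dose (Day 1), during multiple doses alone (Days 2–8), and during co-dosing (Days 9–15 with the CYP3A/P-gp inhibitor; Days 9–18 with the CYP2D6 inhibitor). Measures: treatment-emergent AEs, clinical labs, vital signs, physical exams, 12-lead ECG, 12 h continuous telemetry. An AE counted as treatment-related if possibly, probably or definitely related to study drug.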

Safety assessments [4] = assay type: in vivo, human; remark: listed apart in the source
[5] = CYP2D6 EMs only, eliglustat 84 mg BID with paroxetine 30 mg QD
[6] = CYP2D6 non-PMs, eliglustat 84 mg BID with paroxetine 30 mg QD
[7] = concomitant dosing of eliglustat with paroxetine
[8] = concomitant dosing of eliglustat with paroxetine, Days 9 to 18, N = 35
[9] = multiple-dose eliglustat alone, Days 2 to 8, N = 36
[10] = paroxetine study (N = 36), whole study
[11] = rifampin study (N = 25), whole study
[12] = rifampin study (N = 25), road traffic accident, unrelated to eliglustat or rifampin

In the case of CCCCCCCC(=O)N[C@H](CN1CCCC1)[C@H](O)c1ccc2c(c1)OCCO2 [eliglustat], the “increase in eliglustat AUC0-τ compared to eliglustat alone” value [1, 5] is reported as 8.4 fold, the “increase in eliglustat Cmax compared to eliglustat alone” value [1, 5] is reported as 7.0 fold and the “increase in eliglustat AUC0-τ (exposure) compared to eliglustat alone” value [1, 6] is reported as 8.9 fold. The “increase in eliglustat Cmax compared to eliglustat alone” value [1, 6] was 7.3 fold, the “Ratio (%) of geometric least squares mean, AUC0-t” value ([1]; all subjects, multiple dose, test 30 mg paroxetine oral QD + 84 mg eliglustat oral BID (N = 33) vs reference 84 mg eliglustat oral BID alone (N = 34), 0 to 12 h) was 8.93% and the “Ratio (%) of geometric least squares mean, Cmax” value ([1]; all subjects, multiple dose, test 30 mg paroxetine oral QD + 84 mg eliglustat oral BID (N = 33) vs reference 84 mg eliglustat oral BID alone (N = 36)) was 7.31%. The Tmax ([1]; eliglustat 84 mg BID, Days 2 to 8, all (N = 36), median (minimum, maximum)) was 2.0 (0.5–3.0) h, the Tmax ([1]; human, plasma, oral, 84 mg) was 2 h and the half-life ([1]; human, plasma, oral, 84 mg) was 4.2 h. For the same molecule, the AUC ([1]; human, plasma, oral, 84 mg, eliglustat 84 mg BID, Days 2 to 8, CYP2D6 EMs only (N = 33), 0 to 12 h) was 120 ng·h/mL, the AUC ([1]; human, plasma, oral, 84 mg, eliglustat 84 mg BID, Days 2 to 8, all (N = 34), 0 to 12 h) was 120 ng·h/mL and the AUC(0-inf) ([1]; human, plasma, oral, 84 mg, eliglustat 84 mg single dose, Day 1, CYP2D6 EMs only (N = 28)) was 77.4 ng·h/mL. For the same molecule, the AUC(0-inf) ([1]; human, plasma, oral, 84 mg, eliglustat 84 mg single dose, Day 1, all (N = 30)) was 78.1 ng·h/mL, the Cmax ([1]; human, plasma, oral, 84 mg, eliglustat 84 mg BID, Days 2 to 8, CYP2D6 EMs only (N = 33)) was 19.4 ng/mL and the Cmax ([1]; human, plasma, oral, 84 mg, eliglustat 84 mg BID, Days 2 to 8, all (N = 36)) was 19.3 ng/mL. It also gave a Cmax ([1]; human, plasma, oral, 84 mg, eliglustat 84 mg single dose, Day 1, CYP2D6 EMs only (N = 33)) of 10.9 ng/mL, a Cmax ([1]; human, plasma, oral, 84 mg, eliglustat 84 mg single dose, Day 1, all (N = 36)) of 10.7 ng/mL and an AUC ([1]; human, plasma, oral, eliglustat 84 mg BID + paroxetine 30 mg QD, Days 9 to 18, CYP2D6 EMs only (N = 30), 0 to 12 h) of 847 ng·h/mL. The Cmax ([1]; human, plasma, oral, eliglustat 84 mg BID + paroxetine 30 mg QD, Days 9 to 18, CYP2D6 EMs only (N = 30)) was 110 ng/mL, the Cmax ([1]; human, plasma, oral, eliglustat 84 mg BID + paroxetine 30 mg QD, Days 9 to 18, all (N = 33)) was 110 ng/mL and the IC50 [2] was 24 nM. The tolerability (Safety assessments [3]; administered alone and with paroxetine) was “well tolerated”, the “subjects with application site dermatitis” value (Safety assessments [3]; [7]) was 31.4% and the “subjects with moderate treatment-related headache” value (Safety assessments [3]; [7]) was 11.4%. For the same molecule, the “number of AEs” value (Safety assessments [3]; [8]) was 194 events, the “subjects with AEs” value (Safety assessments [3]; [8]) was 91.4% and the “subjects reporting AEs related to eliglustat” value (Safety assessments [3]; concomitant dosing with paroxetine, N = 35) was 65.7%. The “subjects reporting AEs possibly related to both eliglustat and paroxetine” value (Safety assessments [3]; concomitant dosing, N = 35) was 65.7%, the “subjects reporting treatment-related AEs” value (Safety assessments [3]; following a single dose of eliglustat, Day 1, N = 36) was 5.6% and the “subjects with moderate gastritis” value (Safety assessments [3]; following multiple-dose eliglustat) was 5.6%. The “subjects who discontinued treatment due to AEs” value (Safety assessments [3]; gastritis (eliglustat alone), dizziness and nausea, nausea and panic attack (concomitant dosing)) was 8.3%, the “subjects with moderate treatment-related headache” value (Safety assessments [3]; multiple-dose eliglustat) was 2.8% and the “number of AEs” value (Safety assessments [3]; [9]) was 31 events. For the same molecule, the “subjects with AEs” value (Safety assessments [3]; [9]) was 41.7%, the “subjects reporting treatment-related AEs” value (Safety assessments [3]; multiple-dose eliglustat, Days 2 to 8, N = 36) was 27.8% and the “Any adverse event (AE), number of events” value (Safety assessments [3]; [10]) was 233 N. For the same molecule, the “Any adverse event (AE), number of subjects” value (Safety assessments [3]; [10]) was 33 (91.7%) N (%), the “Any treatment-related AE, number of events” value (Safety assessments [3]; [10]) was 155 N and the “Any treatment-related AE, number of subjects” value (Safety assessments [3]; [10]) was 26 (72.2%) N (%). For the same molecule, the “Discontinuations due to AE, number of events” value (Safety assessments [3]; [10]) was 5 N, the “Discontinuations due to AE, number of subjects” value (Safety assessments [3]; [10]) was 3 (8.3%) N (%) and the “Serious AEs, number of events” value (Safety assessments [3]; [10]) was 0 N. For the same molecule, the “Serious AEs, number of subjects” value (Safety assessments [3]; [10]) was 0 (0.0%) N (%), the “Severe AEs, number of events” value (Safety assessments [3]; [10]) was 0 N and the “Severe AEs, number of subjects” value (Safety assessments [3]; [10]) was 0 (0.0%) N (%). For the same molecule, the tolerability (Safety assessments [4]; administered alone and with rifampin) was “well tolerated”, the “subjects with moderate dizziness” value (Safety assessments [4]; after completing multiple doses of eliglustat alone) was 4.0% and the “subjects reporting an AE related to eliglustat” value (Safety assessments [4]; concomitant dosing with IV rifampin, Day 12, N = 25) was 4.0%. The “subjects reporting AEs related to eliglustat” value (Safety assessments [4]; concomitant dosing with oral rifampin, Days 13 to 17, N = 24) was 8.3%, the “subjects with moderate nausea, vomiting, and retching” value (Safety assessments [4]; during the multiple doses of eliglustat alone) was 4.0% and the “subjects reporting treatment-related AEs” value (Safety assessments [4]; following treatment with eliglustat alone, N = 25) was 20.0%. The “Any adverse event (AE), number of events” value (Safety assessments [4]; [11]) was 65 N, the “Any adverse event (AE), number of subjects” value (Safety assessments [4]; [11]) was 17 (68.0%) N (%) and the “Any treatment-related AE, number of events” value (Safety assessments [4]; [11]) was 39 N. For the same molecule, the “Any treatment-related AE, number of subjects” value (Safety assessments [4]; [11]) was 11 (44.0%) N (%), the “Discontinuations due to AE, number of events” value (Safety assessments [4]; [12]) was 1 ^a N and the “Discontinuations due to AE, number of subjects” value (Safety assessments [4]; [12]) was 1 (4%) N (%). The “Serious AEs, number of events” value (Safety assessments [4]; [12]) was 1 ^a N, the “Serious AEs, number of subjects” value (Safety assessments [4]; [12]) was 1 (4%) N (%) and the “Severe AEs, number of events” value (Safety assessments [4]; [12]) was 1 ^a N. The “Severe AEs, number of subjects” value (Safety assessments [4]; [12]) was 1 (4%) N (%) and the “subjects reporting moderate AEs that were treatment-related” value (Safety assessments [4]; rifampin study overall) was 12.0%.
